From ChEMBL document CHEMBL4616671, “Identification of N-Phenyl-7H-pyrrolo[2,3-d]pyrimidin-4-amine Derivatives as Novel, Potent, and Selective NF-κB Inducing Kinase (NIK) Inhibitors for the Treatment of Psoriasis” (J Med Chem, 2020)
The source made the active and inactive calls. No cut-off for these calls is given here.

Experiments:
Mus musculus [1] = experiment: Protection against IMQ-induced dermatitis in C57 mouse model of psoriasis assessed as reduction in skin swelling at 60 to 120 mg/kg, ig administered once daily starting from day 3 post IMQ-challenge and measured 2 days post-last dose of IMQ; type: functional, organism-based
Method in brief: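 C57 mice given 5% imiquimod cream on the back once daily for 7 days; intragastric dosing 60 or 120 mg/kg once daily from day 3 to end, n = 6 per group. Dorsal skin phenotype assessed by imaging.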

J774 [2] = experiment: Antiinflammatory activity in mouse J774 cells assessed as reduction in LPS-induced CCL3 mRNA level by SYBR green dye-based quantitative PCR analysis; type: functional, cell-based
Method in brief: (§1)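 LPS-stimulated J774 macrophages; mRNA quantified by qPCR using 4 µL cDNA plus 16 µL master mix per reaction. Mean ± SD of three biological replicates; significance by two-tailed Student's t-test against the model group.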

T-cell [3] = experiment: Growth inhibition of mouse T cells at 10 uM after 48 hrs by CCK8 assay; type: cell-based
Method in brief: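 Unstimulated mouse splenic T cells exposed to compound at 10 µM. Growth read by CCK-8 absorbance; […]. Mean ± SD, three independent experiments.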

[4] = target: Mitogen-activated protein kinase kinase kinase 14 (Mus musculus) (UniProt Q9WUL6); experiment: (§2) In vivo inhibition of NIK in C57 mouse model of IMQ-induced psoriasis assessed as reduction in NF-kappaB signalling in back skin by measuring decrease in mRNA IL-12 level at 60 to 120 mg/kg, po administered starting from day 3 post IMQ-challenge and measured 2 days post-last dose of IMQ by qPCR analysis; type: functional, organism-based
Method in brief: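 C57 mice had 5% imiquimod cream applied to the back skin once daily for seven consecutive days. Oral gavage dosing at 60 or 120 mg/kg once daily started on day 3 and continued to the end, with n = 6 per group alongside normal and IMQ-only model groups. Back-skin mRNA was quantified by qPCR.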

T-cell [5] = experiment: Antiinflammatory activity in mouse T cells assessed as inhibition of conA-induced induced T cell proliferation at 2 uM incubated for 48 hrs by CCK8 assay relative to control; type: functional
[6] = Tmax in Sprague-Dawley rat at 10 mg/kg, po administered via gavage by LC-MS/MS analysis; type: ADME, organism-based; settings: in vivo
Method in brief: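 SD rats, 3 per group. Single IV bolus at 1 mg/kg in DMSO:PEG200:saline 20:20:60 (0.2 mg/mL), or oral gavage at 10 mg/kg as suspension in 0.5% CMC-Na/0.2% Tween 80 (1 mg/mL). Plasma protein-precipitated with acetonitrile containing internal standards, then quantified by LC-MS/MS. Parameters derived by noncompartmental analysis. Mean ± SD.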

[7] = target: T1, Mitogen-activated protein kinase kinase kinase 14 (Homo sapiens, UniProt Q99558); experiment: Inhibition of human NIK using myelin basic protein as substrate in presence of [gamma33P]ATP by hotspot assay
Target sequence in this assay (Q99558 whole entry): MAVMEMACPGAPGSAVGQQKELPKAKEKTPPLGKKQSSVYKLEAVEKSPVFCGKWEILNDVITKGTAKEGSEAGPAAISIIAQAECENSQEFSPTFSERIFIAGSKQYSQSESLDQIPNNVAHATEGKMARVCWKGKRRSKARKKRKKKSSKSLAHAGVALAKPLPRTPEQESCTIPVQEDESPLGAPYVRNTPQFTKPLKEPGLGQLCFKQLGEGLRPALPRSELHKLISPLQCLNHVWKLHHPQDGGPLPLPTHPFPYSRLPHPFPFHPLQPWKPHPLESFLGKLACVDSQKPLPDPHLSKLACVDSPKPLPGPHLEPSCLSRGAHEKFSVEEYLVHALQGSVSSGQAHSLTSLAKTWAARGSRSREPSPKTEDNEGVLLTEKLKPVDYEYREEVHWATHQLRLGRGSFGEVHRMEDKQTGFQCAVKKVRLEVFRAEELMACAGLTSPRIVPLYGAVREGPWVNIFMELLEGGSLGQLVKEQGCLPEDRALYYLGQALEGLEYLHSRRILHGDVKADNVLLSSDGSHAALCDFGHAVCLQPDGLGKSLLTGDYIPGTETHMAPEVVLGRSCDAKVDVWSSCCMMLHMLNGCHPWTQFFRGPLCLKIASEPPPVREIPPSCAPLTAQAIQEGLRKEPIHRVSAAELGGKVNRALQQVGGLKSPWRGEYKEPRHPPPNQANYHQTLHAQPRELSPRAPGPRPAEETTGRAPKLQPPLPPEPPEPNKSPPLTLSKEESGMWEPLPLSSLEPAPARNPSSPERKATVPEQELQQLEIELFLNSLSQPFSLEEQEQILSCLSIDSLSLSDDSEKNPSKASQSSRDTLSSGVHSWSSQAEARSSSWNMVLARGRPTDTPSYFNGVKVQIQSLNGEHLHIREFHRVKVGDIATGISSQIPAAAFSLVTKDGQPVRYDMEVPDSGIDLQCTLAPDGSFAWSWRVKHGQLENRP

[8] = target: Mitogen-activated protein kinase kinase kinase 14 (Mus musculus) (UniProt Q9WUL6); experiment: as §2, with “IL-10” for “IL-12”; type: functional, organism-based
Method in brief: (§3)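 IMQ psoriasis model: 5% imiquimod cream applied to C57 mouse back skin once daily for seven days; oral dosing 60 or 120 mg/kg once daily from day 3, n = 6 per group. Back-skin mRNA measured by qPCR.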

[9] = Intrinsic clearance in dog liver microsomes assessed as per mg of protein incubated for 10 mins followed by potassium phosphate buffer addition and measured after 5 to 60 mins by LC-MS/MS analysis; type: ADME, Canis lupus familiaris, Microsome; settings: read-out: CLH
Method in brief: (§4)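 Rat, dog, monkey or human liver microsomes pre-incubated with compound at 37 °C for 10 min; reaction started after pre-warming and stopped at 5, 15, 30, 60 min with chilled quench containing tolbutamide and labetalol. No-cofactor control in 100 mM potassium phosphate for 60 min. LC-MS/MS analysis; first-order fit: k = −slope, T1/2 = 0.693/k, CLint = k/microsomal protein concentration.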

[10] = target: Mitogen-activated protein kinase kinase kinase 14 (Mus musculus) (UniProt Q9WUL6); experiment: as §2, with “IL-6” for “IL-12”; type: functional, organism-based; method in brief: as §3
J774 [11] = experiment: Antiinflammatory activity in mouse J774 cells assessed as reduction in LPS-induced IL-1 beta mRNA level by SYBR green dye-based quantitative PCR analysis; type: functional, cell-based; method in brief: as §1
[12] = Clearance in Sprague-Dawley rat at 1 mg/kg, iv administered as single bolus dose by LC-MS/MS analysis; type: ADME, organism-based; settings: in vivo
J774 [13] = experiment: Antiinflammatory activity in mouse J774 cells assessed as reduction in LPS-induced IL23 mRNA level by SYBR green dye-based quantitative PCR analysis; type: functional, cell-based; method in brief: as §1
Aurora kinase B = Aurora kinase B (Homo sapiens, UniProt Q96GD4); experiment: Inhibition of human Aurora B using [H-LRRASLG] as substrate in presence of [gamma33P]ATP by hotspot assay
[14] = target: T1, Mitogen-activated protein kinase kinase kinase 14; experiment: Inhibition of NIK in human BEAS2B cells assessed as reduction in LPS-induced IL-6 level preincubated for 8 hrs followed by LPS stimulation and measured after 24 hrs by ELISA; type: cell-based
Method in brief: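 BEAS-2B cells were grown in DMEM with 10% FBS, seeded at 5000 cells/well, and cultured 24 h at 37 °C in 5% CO2. Compounds were given at 7 concentrations from 10 μM to 0.014 μM (3 replicate wells), with dexamethasone as positive control. After 8 h, LPS (20 μg/mL solution) was added for 24 h. Supernatant IL-6 was read by human IL-6 ELISA; two biological replicates.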
Target sequence in this assay (Q99558 whole entry, looked up): as the sequence (Q99558 whole entry) above

Mus musculus [15] = experiment: Suppression of IMQ-induced psoriasis in C57 mouse assessed as reduction in macrophage infiltration in back skin tissue at 60 to 120 mg/kg, ig administered starting from day 3 post IMQ-challenge and measured 2 days post-last dose of IMQ by F4/80 immunofluorescence staining based assay; type: functional, organism-based
Method in brief: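 IMQ-induced C57 mice (5% cream 7 days; 60 or 120 mg/kg i.g. daily from day 3). Frozen back-skin sections, 6 µm, stained with F4/80 antibody, DAPI counterstain, and imaged by confocal microscopy. Significance by two-tailed t-test.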

[16] = Elimination half life in human liver microsomes incubated for 10 mins followed by potassium phosphate buffer addition and measured after 5 to 60 mins by LC-MS/MS analysis; type: ADME, Microsome; settings: read-out: beta t1/2; method in brief: as §4
Mus musculus [17] = experiment: Suppression of epidermal and dermal cell proliferation in C57 mouse model of IMQ-induced psoriasis assessed as reduction in Ki67 expression in back skin psoriatic lesions at 60 mg/kg, ig administered starting from day 3 post IMQ-challenge and measured 2 days post-last dose of IMQ by immunohistochemical analysis relative to control; type: functional; settings: C57, topical
Method in brief: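 C57 mice given 5% imiquimod cream on back skin q.d. for seven days. Gavage q.d. at 60 or 120 mg/kg from day 3, n = 6 per group. Back-skin frozen sections (6 µm) stained for Ki67 by IHC. % Ki67+ of total cells quantified and normalized to IMQ-only model group. Two-tailed t-test, mean ± SD.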

[18] = Elimination half life in rat liver microsomes incubated for 10 mins followed by potassium phosphate buffer addition and measured after 5 to 60 mins by LC-MS/MS analysis; type: ADME, Microsome; settings: read-out: beta t1/2; method in brief: as §4
[19] = Elimination half life in monkey liver microsomes incubated for 10 mins followed by potassium phosphate buffer addition and measured after 5 to 60 mins by LC-MS/MS analysis; type: ADME, Macaca mulatta, Microsome; settings: rhesus monkey, read-out: beta t1/2; method in brief: as §4
[20] = target: Leucine-rich repeat serine/threonine-protein kinase 2 (Homo sapiens, UniProt Q5S007); experiment: Inhibition of human LRRK2 using [RLGRDKYKTLRQIRQ] as substrate in presence of [gamma33P]ATP by hotspot assay
Sequence of Leucine-rich repeat serine/threonine-protein kinase 2 (Q5S007 whole entry): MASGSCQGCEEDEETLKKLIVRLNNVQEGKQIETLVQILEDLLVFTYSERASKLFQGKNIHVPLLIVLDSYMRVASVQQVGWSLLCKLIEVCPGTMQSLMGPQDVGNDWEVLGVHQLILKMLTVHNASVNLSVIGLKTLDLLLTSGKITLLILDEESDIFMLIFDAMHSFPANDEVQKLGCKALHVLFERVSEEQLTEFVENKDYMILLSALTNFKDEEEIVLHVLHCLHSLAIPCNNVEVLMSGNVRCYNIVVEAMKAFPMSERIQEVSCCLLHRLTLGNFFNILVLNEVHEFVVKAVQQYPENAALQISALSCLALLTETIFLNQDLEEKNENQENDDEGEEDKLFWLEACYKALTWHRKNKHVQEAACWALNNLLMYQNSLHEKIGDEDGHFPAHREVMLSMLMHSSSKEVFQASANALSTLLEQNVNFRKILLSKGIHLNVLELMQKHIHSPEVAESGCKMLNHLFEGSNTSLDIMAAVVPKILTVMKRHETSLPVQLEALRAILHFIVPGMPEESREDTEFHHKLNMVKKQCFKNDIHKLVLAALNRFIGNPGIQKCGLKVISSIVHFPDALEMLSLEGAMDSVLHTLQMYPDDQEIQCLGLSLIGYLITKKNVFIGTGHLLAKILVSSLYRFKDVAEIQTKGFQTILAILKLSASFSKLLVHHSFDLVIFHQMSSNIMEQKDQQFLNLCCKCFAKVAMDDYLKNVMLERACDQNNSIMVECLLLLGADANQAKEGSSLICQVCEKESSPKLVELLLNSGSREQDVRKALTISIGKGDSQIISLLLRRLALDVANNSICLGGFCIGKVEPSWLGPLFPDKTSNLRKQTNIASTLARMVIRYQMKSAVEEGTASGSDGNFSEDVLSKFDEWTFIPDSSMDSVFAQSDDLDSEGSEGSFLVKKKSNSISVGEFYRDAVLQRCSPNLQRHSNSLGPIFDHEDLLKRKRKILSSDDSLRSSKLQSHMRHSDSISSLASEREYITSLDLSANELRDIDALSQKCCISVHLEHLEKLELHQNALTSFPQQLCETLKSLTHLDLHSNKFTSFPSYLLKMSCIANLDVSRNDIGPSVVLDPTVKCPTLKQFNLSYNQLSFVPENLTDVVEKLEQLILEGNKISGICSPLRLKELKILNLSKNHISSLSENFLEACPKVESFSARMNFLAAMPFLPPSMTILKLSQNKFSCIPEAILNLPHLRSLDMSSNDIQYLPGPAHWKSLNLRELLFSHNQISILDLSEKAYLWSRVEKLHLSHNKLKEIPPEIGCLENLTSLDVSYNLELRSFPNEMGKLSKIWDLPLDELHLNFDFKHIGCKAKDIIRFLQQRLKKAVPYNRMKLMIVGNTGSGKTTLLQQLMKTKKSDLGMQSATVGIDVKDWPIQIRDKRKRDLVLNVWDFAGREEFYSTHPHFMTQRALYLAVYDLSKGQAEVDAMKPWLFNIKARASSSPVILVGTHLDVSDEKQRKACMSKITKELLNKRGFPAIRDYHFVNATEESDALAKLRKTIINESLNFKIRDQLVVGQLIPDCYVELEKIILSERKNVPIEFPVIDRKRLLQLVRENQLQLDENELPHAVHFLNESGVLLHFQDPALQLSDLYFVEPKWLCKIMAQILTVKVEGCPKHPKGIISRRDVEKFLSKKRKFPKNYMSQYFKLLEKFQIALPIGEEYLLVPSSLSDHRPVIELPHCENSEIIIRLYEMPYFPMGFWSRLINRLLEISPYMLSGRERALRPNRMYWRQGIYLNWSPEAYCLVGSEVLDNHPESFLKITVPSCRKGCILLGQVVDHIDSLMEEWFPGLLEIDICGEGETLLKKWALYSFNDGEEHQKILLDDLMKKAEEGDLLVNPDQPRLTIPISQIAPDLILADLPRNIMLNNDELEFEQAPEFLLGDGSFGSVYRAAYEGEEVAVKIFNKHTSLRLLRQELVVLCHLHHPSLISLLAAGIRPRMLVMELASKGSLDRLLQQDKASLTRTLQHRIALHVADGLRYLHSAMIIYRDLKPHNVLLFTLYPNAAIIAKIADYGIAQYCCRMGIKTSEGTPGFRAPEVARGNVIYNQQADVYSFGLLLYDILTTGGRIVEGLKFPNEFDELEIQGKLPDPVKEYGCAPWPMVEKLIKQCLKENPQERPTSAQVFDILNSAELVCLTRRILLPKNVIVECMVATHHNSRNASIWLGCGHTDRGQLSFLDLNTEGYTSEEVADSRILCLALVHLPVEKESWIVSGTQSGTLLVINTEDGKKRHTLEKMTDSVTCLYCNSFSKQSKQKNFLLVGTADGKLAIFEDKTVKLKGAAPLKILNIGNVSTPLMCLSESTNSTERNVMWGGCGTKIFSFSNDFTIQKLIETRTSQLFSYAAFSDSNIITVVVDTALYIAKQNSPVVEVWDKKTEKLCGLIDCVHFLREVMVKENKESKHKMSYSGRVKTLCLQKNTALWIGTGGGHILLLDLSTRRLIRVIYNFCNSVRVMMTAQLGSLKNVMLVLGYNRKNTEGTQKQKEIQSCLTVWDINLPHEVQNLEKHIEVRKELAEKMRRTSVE

Sequence of Mitogen-activated protein kinase kinase kinase 14 (Mus musculus) (Q9WUL6 whole entry): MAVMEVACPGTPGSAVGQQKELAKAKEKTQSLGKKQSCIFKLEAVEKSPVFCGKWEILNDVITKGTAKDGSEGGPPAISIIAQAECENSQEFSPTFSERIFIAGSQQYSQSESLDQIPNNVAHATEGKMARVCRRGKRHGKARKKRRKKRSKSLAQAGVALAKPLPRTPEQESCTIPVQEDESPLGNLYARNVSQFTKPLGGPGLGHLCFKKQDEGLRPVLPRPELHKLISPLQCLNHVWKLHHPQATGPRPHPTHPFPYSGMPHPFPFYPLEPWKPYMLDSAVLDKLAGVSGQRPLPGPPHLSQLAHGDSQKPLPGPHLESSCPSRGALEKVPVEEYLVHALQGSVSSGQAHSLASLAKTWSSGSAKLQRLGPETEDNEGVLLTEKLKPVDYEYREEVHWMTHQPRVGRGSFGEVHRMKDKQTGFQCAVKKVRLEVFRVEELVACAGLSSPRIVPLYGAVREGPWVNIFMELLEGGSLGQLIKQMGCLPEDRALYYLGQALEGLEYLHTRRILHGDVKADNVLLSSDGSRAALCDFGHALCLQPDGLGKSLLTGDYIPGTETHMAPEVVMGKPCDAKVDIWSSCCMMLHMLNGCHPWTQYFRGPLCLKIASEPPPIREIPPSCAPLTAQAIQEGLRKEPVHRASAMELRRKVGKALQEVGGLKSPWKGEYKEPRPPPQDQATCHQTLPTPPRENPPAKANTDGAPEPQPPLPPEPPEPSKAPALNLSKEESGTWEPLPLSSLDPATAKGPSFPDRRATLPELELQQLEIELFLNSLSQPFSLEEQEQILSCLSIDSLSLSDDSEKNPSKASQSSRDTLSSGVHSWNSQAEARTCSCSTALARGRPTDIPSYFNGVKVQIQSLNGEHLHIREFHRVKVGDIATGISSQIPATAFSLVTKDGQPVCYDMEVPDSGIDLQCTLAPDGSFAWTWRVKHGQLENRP
Sequence of Aurora kinase B (Q96GD4 whole entry): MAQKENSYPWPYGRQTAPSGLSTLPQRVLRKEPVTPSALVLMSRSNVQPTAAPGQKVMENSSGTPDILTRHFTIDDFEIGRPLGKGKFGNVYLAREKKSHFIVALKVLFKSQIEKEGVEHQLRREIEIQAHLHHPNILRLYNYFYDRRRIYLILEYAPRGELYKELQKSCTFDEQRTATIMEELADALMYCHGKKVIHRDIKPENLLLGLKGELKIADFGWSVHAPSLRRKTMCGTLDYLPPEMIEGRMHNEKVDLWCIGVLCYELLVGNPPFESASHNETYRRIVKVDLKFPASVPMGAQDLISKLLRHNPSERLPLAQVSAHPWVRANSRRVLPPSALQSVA

inhibition [4]: Active
Tmax [6]: 50 min
IC50 [7]: 9.7 nM
inhibition [8]: Active
microsomal CLint [9]: 43.3 µL/min/mg
inhibition [10]: Active
clearance [12]: 40.3 mL/min/kg
IC50 (Aurora kinase B): 43.2 nM
inhibition [14]: Dose-dependent effect
half-life [16]: 42.9 min
half-life [18]: 30.8 min
half-life [19]: 18 min
IC50 [20]: 94.6 nM
SMILES: CC(O)(C#Cc1ccc(N2CCOCC2)c(Nc2ncnc3[nH]ccc23)c1)c1nccs1 (racemic)
Activity (Mus musculus [1]): Active
Activity (J774 [2]): Active
Activity (T-cell [3]): Non-Toxic
inhibition at 2 µM (T-cell [5]): 62.3%
Activity (J774 [11]): Active
Activity (J774 [13]): Active
inhibition (Mus musculus [15]): Active
inhibition in vivo at 60 mg/kg (Mus musculus [17]): 55%
